Results reported in ChEMBL document CHEMBL2029242 (J Med Chem, 2012).
The source made the active and inactive calls. The calls are words filed in the database; no cut-off is given here.

Experiments:
hERG (KCNH2) = hERG (KCNH2) (Homo sapiens, UniProt Q12809); assay: Inhibition of human ERG at 10 uM
Outline: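 Whole-cell patch clamp on CHO cells stably expressing hERG. Baseline was set in external solution with 0.1% DMSO. Test article was then applied until steady state, up to 12 min.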

[1] = Volume of distribution in Cynomolgus monkey at 1 mg/kg, iv and 10 mg/kg, po; format: ADME, organism-based, Macaca fascicularis; conditions: in vivo
Outline: (§1)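 Male non-naive cynomolgus monkeys (2.6–3.4 kg) and beagle dogs (10.3–11.9 kg), n = 3 each, were dosed in a crossover design with a ≥7-day washout. Doses were 10 mg/kg by nasogastric gavage and 1 mg/kg as a saphenous iv bolus, both free base in 22% HPβCD. Animals were fasted overnight until about 4 h post dose. Femoral plasma was sampled from predose to 24 h and analyzed by LC-MS/MS. Parameters came from noncompartmental analysis; mean ± SD reported.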

COLO 205 [2] = assay: Antitumor activity against human COLO205 cells xenografted in athymic nude mouse assessed as partial tumor regression at 30 mg/kg, po bid for 14 days; format: functional
Outline: (§2)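 Athymic nude mice carried subcutaneous flank Colo-205 xenografts (1 × 10^6 cells), randomized at 150−200 mm3 (n = 10/group). Oral dosing BID for 14 days in 22% HPβCD against vehicle controls. Caliper volumes W2(L/2) taken three times weekly. Partial regression: volume fell in ≥3 successive measurements to below the starting volume while the tumor stayed palpable.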

[3] = biological target: ALK tyrosine kinase receptor (Homo sapiens, UniProt Q9UM73); assay: Inhibition of ALK in human HEK293 cells after 1 hr by competition binding assay; format: cell-based
Sequence of ALK tyrosine kinase receptor (Q9UM73 whole entry): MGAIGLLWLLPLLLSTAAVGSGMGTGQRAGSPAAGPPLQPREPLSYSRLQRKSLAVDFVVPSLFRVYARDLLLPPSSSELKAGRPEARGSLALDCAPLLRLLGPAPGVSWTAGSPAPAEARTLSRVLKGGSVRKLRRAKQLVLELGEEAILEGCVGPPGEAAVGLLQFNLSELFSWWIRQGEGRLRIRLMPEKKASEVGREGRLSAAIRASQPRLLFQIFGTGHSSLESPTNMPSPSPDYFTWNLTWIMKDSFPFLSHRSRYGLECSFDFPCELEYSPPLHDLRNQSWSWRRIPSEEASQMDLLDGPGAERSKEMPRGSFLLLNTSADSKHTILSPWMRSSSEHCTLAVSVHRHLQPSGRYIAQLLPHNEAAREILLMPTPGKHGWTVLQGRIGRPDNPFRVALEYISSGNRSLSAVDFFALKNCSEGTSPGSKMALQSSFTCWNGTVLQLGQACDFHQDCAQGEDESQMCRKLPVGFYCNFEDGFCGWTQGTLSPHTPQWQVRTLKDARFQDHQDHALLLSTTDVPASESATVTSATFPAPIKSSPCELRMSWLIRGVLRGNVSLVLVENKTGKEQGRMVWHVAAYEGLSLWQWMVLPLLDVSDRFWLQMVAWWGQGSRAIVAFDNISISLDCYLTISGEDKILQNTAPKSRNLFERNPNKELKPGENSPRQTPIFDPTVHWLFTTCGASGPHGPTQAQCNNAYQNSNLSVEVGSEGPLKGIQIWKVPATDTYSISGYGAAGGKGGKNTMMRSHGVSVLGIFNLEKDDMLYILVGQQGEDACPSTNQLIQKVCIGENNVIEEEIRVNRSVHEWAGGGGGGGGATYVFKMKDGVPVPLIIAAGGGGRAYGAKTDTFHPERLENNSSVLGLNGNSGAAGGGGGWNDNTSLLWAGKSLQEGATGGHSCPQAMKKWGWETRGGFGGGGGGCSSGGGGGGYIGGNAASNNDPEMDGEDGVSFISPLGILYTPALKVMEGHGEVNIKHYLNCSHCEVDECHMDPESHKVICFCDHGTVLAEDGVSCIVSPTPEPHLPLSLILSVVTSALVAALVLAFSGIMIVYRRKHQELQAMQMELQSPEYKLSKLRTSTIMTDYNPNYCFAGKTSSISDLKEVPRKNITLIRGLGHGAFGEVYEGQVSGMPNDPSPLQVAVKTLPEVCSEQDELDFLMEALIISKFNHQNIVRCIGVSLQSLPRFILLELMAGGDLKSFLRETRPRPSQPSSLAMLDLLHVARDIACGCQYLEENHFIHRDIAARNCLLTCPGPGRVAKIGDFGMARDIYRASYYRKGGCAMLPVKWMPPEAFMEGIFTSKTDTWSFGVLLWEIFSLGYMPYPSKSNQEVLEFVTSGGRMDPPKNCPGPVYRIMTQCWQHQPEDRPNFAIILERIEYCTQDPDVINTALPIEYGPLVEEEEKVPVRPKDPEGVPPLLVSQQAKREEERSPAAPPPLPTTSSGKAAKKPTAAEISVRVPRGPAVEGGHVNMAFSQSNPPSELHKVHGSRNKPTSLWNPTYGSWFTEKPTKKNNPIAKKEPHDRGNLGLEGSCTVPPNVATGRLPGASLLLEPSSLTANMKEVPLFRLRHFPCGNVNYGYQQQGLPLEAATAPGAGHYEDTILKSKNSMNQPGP
Outline: (§3)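 Unbound kinase was captured on immobilized affinity ligand and quantified by qPCR. Kd came from eleven serial 3-fold dilutions, as the mean of duplicates.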

[4] = Clearance in Cynomolgus monkey at 1 mg/kg, iv and 10 mg/kg, po; format: ADME, organism-based, Macaca fascicularis; conditions: in vivo
Outline: (§4)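 Single-dose PK. Rats: male Sprague−Dawley, jugular-catheterized, 1 mg/kg iv in 3:1 PEG400/water (n = 2) and 10 mg/kg po in Pharmatek #6 (n = 3). Female athymic nude mice: 100 mg/kg po in Pharmatek #6 (n = 3). Beagle dogs and male cynomolgus monkeys (n = 3): crossover, 1 mg/kg iv and 10 mg/kg po in 22% HPβCD, overnight fast. Plasma LC-MS/MS to 24 h; noncompartmental parameters, mean ± SD.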

[5] = biological target: Tyrosine-protein kinase JAK3 (Homo sapiens, UniProt P52333); assay: Inhibition of JAK3 in human HEK293 cells after 1 hr by competition binding assay; format: cell-based; outline: as §3
[6] = Half life in Cynomolgus monkey liver microsomes; format: ADME, Macaca fascicularis, Microsome
Outline: (§5)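 Pooled liver microsomes (0.5 mg/mL) in 0.1 M phosphate pH 7.4 with 6.5 mM MgCl2 and compound at 1 μM (0.2% DMSO). NADPH (1 mM) started the reaction at 37 °C, with minus-NADPH and testosterone controls. Aliquots taken at 0, 5, 15, 30 and 60 min were quenched in acetonitrile; duplicates.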

[7] = biological target: Phosphatidylinositol 4,5-bisphosphate 3-kinase catalytic subunit beta isoform (Homo sapiens, UniProt P42338); assay: Inhibition of PIK3-CB in human HEK293 cells after 1 hr by competition binding assay; format: cell-based; outline: as §3
Sequence of Phosphatidylinositol 4,5-bisphosphate 3-kinase catalytic subunit beta isoform (P42338 whole entry, canonical isoform): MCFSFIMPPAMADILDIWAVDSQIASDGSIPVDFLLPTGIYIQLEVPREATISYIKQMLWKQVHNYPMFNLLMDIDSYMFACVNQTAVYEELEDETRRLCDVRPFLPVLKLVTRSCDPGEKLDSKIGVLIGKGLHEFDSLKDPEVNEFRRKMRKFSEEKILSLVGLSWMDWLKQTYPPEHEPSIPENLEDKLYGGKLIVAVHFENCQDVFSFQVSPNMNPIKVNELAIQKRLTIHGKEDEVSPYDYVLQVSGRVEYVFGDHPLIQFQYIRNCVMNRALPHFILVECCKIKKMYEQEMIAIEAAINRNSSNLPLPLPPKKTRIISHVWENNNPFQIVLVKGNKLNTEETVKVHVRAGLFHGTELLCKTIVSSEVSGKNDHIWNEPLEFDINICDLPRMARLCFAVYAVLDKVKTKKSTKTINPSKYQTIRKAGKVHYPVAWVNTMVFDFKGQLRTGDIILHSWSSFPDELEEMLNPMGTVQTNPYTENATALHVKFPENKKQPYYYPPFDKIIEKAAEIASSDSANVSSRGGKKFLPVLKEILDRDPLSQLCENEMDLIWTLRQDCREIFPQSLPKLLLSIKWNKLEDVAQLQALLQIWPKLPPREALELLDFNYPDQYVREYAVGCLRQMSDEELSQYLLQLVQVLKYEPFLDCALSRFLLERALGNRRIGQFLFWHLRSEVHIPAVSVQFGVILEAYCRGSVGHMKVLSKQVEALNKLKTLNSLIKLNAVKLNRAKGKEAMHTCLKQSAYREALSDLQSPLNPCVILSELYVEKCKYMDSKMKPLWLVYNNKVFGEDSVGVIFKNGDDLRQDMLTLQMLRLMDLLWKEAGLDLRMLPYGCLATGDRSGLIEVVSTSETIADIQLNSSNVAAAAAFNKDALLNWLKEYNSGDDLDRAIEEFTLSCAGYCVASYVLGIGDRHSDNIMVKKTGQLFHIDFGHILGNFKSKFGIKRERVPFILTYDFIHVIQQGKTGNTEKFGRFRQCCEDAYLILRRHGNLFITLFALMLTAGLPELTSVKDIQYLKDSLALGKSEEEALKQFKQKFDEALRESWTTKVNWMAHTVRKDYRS

Mus musculus [8] = assay: Toxicity in athymic nude mouse xenografted with human COLO205 cells at 100 mg/kg, po bid for 14 days measured upto 1 week post dosing; format: organism-based, COLO 205; parameters: dose 100 mg/kg, route oral; conditions: in vivo
Outline: (§6)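 Athymic nude mice (20–25 g) were inoculated subcutaneously in the flank with 1×10^6 Colo-205 cells. At 150–200 mm3 they were randomized (n = 10/group) to oral vehicle (22% HPβCD) or 10, 30 or 100 mg/kg BID for 14 days. Calipers were used three times weekly. Body weight and behavior were monitored, with 7–10 days of follow-up after dosing. Partial regression meant volume falling in ≥3 successive measurements, ending below baseline but still palpable.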

Cytochrome P450 2C9 = Cytochrome P450 2C9 (Homo sapiens, UniProt P11712); assay: Inhibition of human CYP2C9; format: ADME
Sequence of Cytochrome P450 2C9 (P11712 whole entry, canonical isoform): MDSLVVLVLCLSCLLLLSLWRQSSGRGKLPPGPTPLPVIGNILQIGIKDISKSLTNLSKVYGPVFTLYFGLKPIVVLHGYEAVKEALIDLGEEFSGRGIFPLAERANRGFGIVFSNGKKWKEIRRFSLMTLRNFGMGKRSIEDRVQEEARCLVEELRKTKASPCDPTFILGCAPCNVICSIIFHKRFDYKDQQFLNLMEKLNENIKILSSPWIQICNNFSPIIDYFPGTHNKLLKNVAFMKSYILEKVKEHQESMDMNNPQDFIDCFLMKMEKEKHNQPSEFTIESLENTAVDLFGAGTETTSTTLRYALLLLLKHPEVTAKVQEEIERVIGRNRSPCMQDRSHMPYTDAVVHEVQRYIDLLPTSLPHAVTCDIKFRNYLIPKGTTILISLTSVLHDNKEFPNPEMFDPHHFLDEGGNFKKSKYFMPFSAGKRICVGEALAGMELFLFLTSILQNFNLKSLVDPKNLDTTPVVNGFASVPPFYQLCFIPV
Outline: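 Pooled human liver microsomes (0.25 mg/mL) with NADPH (1 mM) and five pooled probe substrates (testosterone, diclofenac, dextromethorphan, mephenytoin, phenacetin). Test compound ran at eight concentrations, 0.31−40 μM, 20 min at 37 °C, with pooled control inhibitors in parallel. Isoform-specific metabolites were measured by LC-MS/MS.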

[9] = Tmax in beagle dog at 10 mg/kg, po; format: ADME, organism-based, Canis lupus familiaris; parameters: dose 10 mg/kg, route oral; conditions: in vivo; outline: as §1
Liver = assay: Intrinsic clearance in dog liver microsomes; format: ADME, Canis lupus familiaris, Microsome
Outline: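 Pooled liver microsomes (0.5 mg/mL) were premixed with 0.1 M phosphate buffer pH 7.4, 6.5 mM MgCl2 and test compound (1 μM final, 0.2% DMSO). NADPH (1 mM) started the reaction at 37 °C, in duplicate. Minus-NADPH and testosterone controls were included. Aliquots were taken at 0, 5, 15, 30 and 60 min and quenched in acetonitrile containing internal standard.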

COLO 205 [10] = assay: Antitumor activity against human COLO205 cells xenografted in athymic nude mouse at 30 mg/kg, po bid for 14 days; format: functional, organism-based; parameters: dose 30 mg/kg; outline: as §2
Aurora kinase A = Aurora kinase A (Homo sapiens, UniProt O14965); assay: Inhibition of Aurora A in human HEK293 cells after 1 hr by competition binding assay; format: cell-based
Sequence of Aurora kinase A (O14965 whole entry): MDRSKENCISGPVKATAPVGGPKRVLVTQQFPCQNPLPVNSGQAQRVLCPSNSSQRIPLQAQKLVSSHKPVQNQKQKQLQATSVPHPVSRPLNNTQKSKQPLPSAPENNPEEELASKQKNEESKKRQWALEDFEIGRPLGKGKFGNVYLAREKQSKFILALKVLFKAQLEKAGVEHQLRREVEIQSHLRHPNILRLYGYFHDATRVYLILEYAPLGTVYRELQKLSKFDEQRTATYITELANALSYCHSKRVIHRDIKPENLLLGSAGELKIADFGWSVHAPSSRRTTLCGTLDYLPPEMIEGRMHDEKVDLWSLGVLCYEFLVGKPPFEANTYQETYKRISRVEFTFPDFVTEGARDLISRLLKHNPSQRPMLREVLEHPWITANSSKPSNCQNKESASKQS
Outline: (§7)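 KINOMEscan competition binding. Binding reactions ran at rt for 1 h. Unbound kinase was captured on an immobilized affinity ligand and quantified by qPCR. Each kinase was tested individually.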

[11] = Oral bioavailability in beagle dog at 10 mg/kg; format: ADME, organism-based, Canis lupus familiaris; conditions: in vivo; outline: as §1
[12] = biological target: Dual specificity mitogen-activated protein kinase kinase 2 (Homo sapiens, UniProt P36507); assay: Inhibition of MEK2 in human HEK293 cells after 1 hr by competition binding assay; format: cell-based; outline: as §7
Sequence of Dual specificity mitogen-activated protein kinase kinase 2 (P36507 whole entry): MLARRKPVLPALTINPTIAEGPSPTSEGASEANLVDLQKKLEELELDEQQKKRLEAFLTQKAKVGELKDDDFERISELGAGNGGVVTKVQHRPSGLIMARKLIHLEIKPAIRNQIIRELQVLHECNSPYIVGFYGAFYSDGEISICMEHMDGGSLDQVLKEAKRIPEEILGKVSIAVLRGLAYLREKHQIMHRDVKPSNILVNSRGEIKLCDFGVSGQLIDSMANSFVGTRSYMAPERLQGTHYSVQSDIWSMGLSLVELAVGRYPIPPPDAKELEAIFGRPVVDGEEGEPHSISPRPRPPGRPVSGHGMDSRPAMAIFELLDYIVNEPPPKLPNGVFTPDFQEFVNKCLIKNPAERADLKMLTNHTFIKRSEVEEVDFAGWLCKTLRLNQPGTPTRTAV

[13] = biological target: Serine/threonine-protein kinase B-raf (Homo sapiens, UniProt P15056); assay: Inhibition of wild type BRAF in human HEK293 cells after 1 hr by competition binding assay; format: cell-based; outline: as §7
Sequence of Serine/threonine-protein kinase B-raf (P15056 whole entry): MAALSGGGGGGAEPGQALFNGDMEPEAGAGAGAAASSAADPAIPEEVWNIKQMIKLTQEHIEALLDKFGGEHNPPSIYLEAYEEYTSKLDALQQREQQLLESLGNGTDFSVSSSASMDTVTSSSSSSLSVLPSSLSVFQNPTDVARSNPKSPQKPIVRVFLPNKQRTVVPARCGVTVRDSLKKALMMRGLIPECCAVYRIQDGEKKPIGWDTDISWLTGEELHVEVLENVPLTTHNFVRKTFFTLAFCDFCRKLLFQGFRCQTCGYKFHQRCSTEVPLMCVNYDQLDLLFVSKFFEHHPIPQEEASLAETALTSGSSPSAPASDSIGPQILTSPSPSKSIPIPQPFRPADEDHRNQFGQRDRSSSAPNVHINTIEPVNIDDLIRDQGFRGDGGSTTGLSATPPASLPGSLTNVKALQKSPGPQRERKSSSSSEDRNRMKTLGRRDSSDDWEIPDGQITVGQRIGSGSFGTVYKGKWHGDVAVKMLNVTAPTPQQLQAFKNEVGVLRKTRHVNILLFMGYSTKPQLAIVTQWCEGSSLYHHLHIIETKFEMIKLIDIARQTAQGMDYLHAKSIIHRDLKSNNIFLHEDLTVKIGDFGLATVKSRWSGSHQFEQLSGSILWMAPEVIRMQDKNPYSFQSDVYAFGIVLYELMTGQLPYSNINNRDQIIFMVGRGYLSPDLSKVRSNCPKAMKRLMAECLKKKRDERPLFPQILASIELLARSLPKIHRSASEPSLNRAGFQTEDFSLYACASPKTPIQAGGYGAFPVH

[14] = Half life in dog liver microsomes; format: ADME, Canis lupus familiaris, Microsome; outline: as §5
[15] = Tmax in athymic nude mouse at 100 mg/kg, po; format: ADME, organism-based; parameters: dose 100 mg/kg, route oral; conditions: in vivo
Outline: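 Female athymic nude mice (20–25 g, n = 3) received a single oral dose of 100 mg/kg in Pharmatek #6, calculated as free base. Blood was drawn into K3EDTA at 15 and 30 min and at 1, 2, 4, 6 and 24 h. Plasma was analyzed by LC-MS/MS. Parameters came from noncompartmental linear-trapezoidal analysis; mean ± SD reported.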

[16] = AUC (0 to 24 hrs) in beagle dog at 10 mg/kg, po; format: ADME, organism-based, Canis lupus familiaris; parameters: time < 24 hr, dose 10 mg/kg, route oral; conditions: plasma; outline: as §4
[17] = Cmax in Cynomolgus monkey at 10 mg/kg, po; format: ADME, organism-based, Macaca fascicularis; parameters: dose 10 mg/kg, route oral; conditions: in vivo; outline: as §4
[18] = Terminal half life in Sprague-Dawley rat at 1 mg/kg, iv and 10 mg/kg, po; format: ADME, organism-based; conditions: in vivo, read-out: beta t1/2 (converted)
Outline: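 Male Sprague-Dawley rats (250–350 g, jugular-catheterized) received a single dose either iv at 1 mg/kg in 3:1 PEG400/water (n = 2) or po at 10 mg/kg in Pharmatek #6 (n = 3). Plasma was sampled at 5 min (iv only), 15 and 30 min, and 1, 2, 4, 6 and 24 h. Samples were analyzed by LC-MS/MS after acetonitrile precipitation. Parameters came from noncompartmental linear-trapezoidal analysis of individual animals.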

Mus musculus [19] = assay: Toxicity in athymic nude mouse xenografted with human COLO205 cells at 30 mg/kg, po bid for 14 days measured upto 1 week post dosing; format: organism-based, COLO 205; parameters: dose 30 mg/kg, route oral; conditions: in vivo; outline: as §6

Vd [1]: 2.5 L/kg | Kd [3]: > 10 µM | clearance [4]: 6.7 mL/min/kg | Kd [5]: > 10 µM | half-life [6]: > 1 h | Kd [7]: > 10 µM | IC50 (Cytochrome P450 2C9): > 10 µM | Tmax [9]: 2 h | CLH (Liver): < 23 µL/min/mg | Kd (Aurora kinase A): > 10 µM | bioavailability [11]: 100% | Kd [12]: 8.3 µM | Kd [13]: 0.036 µM | half-life [14]: > 1 h | Tmax [15]: 1.3 h | AUC(0-t) at 24 h [16]: 55.1 µM·h | Cmax [17]: 4.3 µM | half-life [18]: 7.8 h
Compound: COc1cc2ncnc(Oc3cccc(NC(=O)Nc4cc(C(C)(C)C(F)(F)F)on4)c3)c2cc1OC [CEP-32496]
inhibition at 10 µM (hERG (KCNH2)): < 10% | Activity (COLO 205 [2]): 40% | Activity (Mus musculus [8]): Non-toxic | Activity (COLO 205 [10]): Active | Activity (Mus musculus [19]): Non-toxic
